ChEMBL document CHEMBL1136726, “Synthesis and characterization of iodine-123 labeled 2beta-carbomethoxy-3beta-(4'-((Z)-2-iodoethenyl)phenyl)nortropane. A ligand for in vivo imaging of serotonin transporters by single-photon-emission tomography” (J Med Chem, 2003)

Columns and labels:
[1] = target: Sodium-dependent serotonin transporter (Homo sapiens, UniProt P31645); experiment: In vitro competitive binding versus [3H]citalopram in murine kidney cells transfected with cDNA for human serotonin transporter (SERT); type: cell-based
Sequence of Sodium-dependent serotonin transporter (P31645 whole entry): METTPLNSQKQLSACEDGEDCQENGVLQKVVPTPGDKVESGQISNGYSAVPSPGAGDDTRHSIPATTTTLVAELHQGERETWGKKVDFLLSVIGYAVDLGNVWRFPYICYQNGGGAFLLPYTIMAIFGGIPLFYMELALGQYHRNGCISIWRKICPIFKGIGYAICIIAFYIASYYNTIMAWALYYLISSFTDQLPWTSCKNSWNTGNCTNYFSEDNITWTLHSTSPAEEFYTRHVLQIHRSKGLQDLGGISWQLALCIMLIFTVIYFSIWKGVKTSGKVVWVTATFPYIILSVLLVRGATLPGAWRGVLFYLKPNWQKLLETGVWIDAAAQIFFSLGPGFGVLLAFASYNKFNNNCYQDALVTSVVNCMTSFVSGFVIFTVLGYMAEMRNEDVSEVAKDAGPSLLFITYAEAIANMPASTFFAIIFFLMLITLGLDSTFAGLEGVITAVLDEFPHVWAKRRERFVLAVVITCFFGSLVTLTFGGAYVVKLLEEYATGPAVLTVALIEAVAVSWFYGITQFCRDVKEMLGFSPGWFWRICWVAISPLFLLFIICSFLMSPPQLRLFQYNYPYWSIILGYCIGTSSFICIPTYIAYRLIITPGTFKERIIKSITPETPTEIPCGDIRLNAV

Rattus norvegicus [2] = experiment: Ratio of distribution of radioactivity in rat brain region prefrontal cortex and cerebellum 60 min after intravenous administration of iodine labeled compound in absence of blocker in study 2; type: ADME, organism-based; details: in vivo, 1 h
Rattus norvegicus [3] = experiment: Distribution of radioactivity in rat brain region prefrontal cortex 60 min after intravenous administration of iodine labeled compound in absence of blocker in study 2; type: ADME, organism-based; details: in vivo, 1 h
Procedure, shortened: (§1)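 Male Sprague–Dawley rats (250–300 g), ketamine-anesthetized. Blocker (2 mg/kg) or none was given iv 15 min before tail-vein radioligand (10 µCi in 0.2 mL 10% EtOH/saline). Rats were killed at 60 min with im pentobarbital. Brain regions were dissected, weighed and gamma-counted. % dose/g was taken from decay-corrected, background-subtracted counts versus the injected dose.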

Rattus norvegicus [4] = experiment: Ratio of distribution of radioactivity in rat brain hypothalamus and cerebellum 30 min after intravenous administration of iodine labeled compound; type: ADME, organism-based; details: in vivo, 0.5 h
Procedure, shortened: (§2)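 Male Sprague–Dawley rats (225–300 g) under ketamine anaesthesia were given [123I]ZIENT (10 μCi) in 0.2 mL 10% EtOH/0.9% NaCl into the tail vein, with a saline flush. Hypothalamus, prefrontal cortex, striatum, pons and cerebellum were dissected and gamma-counted. % injected dose/g came from decay-corrected counts against the diluted injected dose, and region/cerebellum ratios were taken from these. Mean ± SE, n=4–5.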

Rattus norvegicus [5] = experiment: Ratio of distribution of radioactivity in rat brain region hypothalamus and cerebellum 60 min after intravenous administration of iodine labeled compound in presence of RTI-113 blocker in study 1; type: ADME, organism-based; details: in vivo, 1 h
Rattus norvegicus [6] = experiment: Distribution of radioactivity in rat brain striatum 5 min after intravenous administration of iodine labeled compound; type: ADME, organism-based; details: in vivo; procedure, shortened: as §2
Rattus norvegicus [7] = experiment: Distribution of radioactivity in rat brain striatum 30 min after intravenous administration of iodine labeled compound; type: ADME, organism-based; details: in vivo, 0.5 h; procedure, shortened: as §2
Rattus norvegicus [8] = experiment: Distribution of radioactivity in rat brain cerebellum 5 min after intravenous administration of iodine labeled compound; type: ADME, organism-based; details: in vivo
Procedure, shortened: (§3)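 Male Sprague–Dawley rats (225–300 g) under ketamine received 10 µCi radioligand iv (tail vein) in 10% EtOH/saline. Hypothalamus, prefrontal cortex, striatum, pons and cerebellum were dissected, weighed and gamma-counted. % injected dose/g was taken from decay-corrected counts versus diluted dose. Mean ± SE and range, n=5 (5, 30 min) or 4 (60, 120 min).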

Rattus norvegicus [9] = experiment: Ratio of distribution of radioactivity in rat brain striatum and cerebellum 120 min after intravenous administration of iodine labeled compound; type: ADME, organism-based; details: in vivo, 2 h
Procedure, shortened: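 Male Sprague–Dawley rats (225–300 g), ketamine anesthesia, injected via tail vein with [123I]ZIENT (10 μCi in 0.2 mL 10% EtOH/0.9% NaCl, 0.4 mL saline flush). Killed at 5, 30, 60 or 120 min. Striatum and cerebellum dissected, weighed, γ-counted. Decay-corrected %injected dose/g taken against diluted injectate. Ratio is striatum over cerebellum. Four or five rats per time point, mean ± standard error.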

Rattus norvegicus [10] = experiment: Ratio of distribution of radioactivity in rat brain region striatum and cerebellum 60 min after intravenous administration of iodine labeled compound in presence of reboxetine blocker in study 2; type: ADME, organism-based; details: in vivo, 1 h
Rattus norvegicus [11] = experiment: Distribution of radioactivity in rat liver 120 min after intravenous administration of iodine labeled compound; type: ADME, organism-based; details: in vivo, 2 h
Procedure, shortened: (§4)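 Tail-vein injection of [123I]ZIENT (10 μCi in 0.2 mL 10% EtOH/0.9% NaCl, then 0.4 mL saline flush) into ketamine-anaesthetised male Sprague–Dawley rats (225–300 g). Animals were killed by cardiac excision at set times. Organs were excised, rinsed, blotted, weighed and gamma-counted. % dose/g was calculated against diluted aliquots of injectate. Mean ± SE, n=4–5.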

Rattus norvegicus [12] = experiment: Distribution of radioactivity in rat brain region frontal cortex 60 min after intravenous administration of iodine labeled compound in absence of blocker in study 1; type: ADME, organism-based; details: in vivo, 1 h; procedure, shortened: as §1
Rattus norvegicus [13] = experiment: Distribution of radioactivity in rat heart 60 min after intravenous administration of iodine labeled compound; type: ADME, organism-based; details: in vivo, 1 h; procedure, shortened: as §4
Rattus norvegicus [14] = experiment: Distribution of radioactivity in rat thyroid 30 min after intravenous administration of iodine labeled compound; type: ADME, organism-based, Thyroid gland; details: in vivo, 0.5 h; procedure, shortened: as §4
Rattus norvegicus [15] = experiment: Distribution of radioactivity in rat liver 60 min after intravenous administration of iodine labeled compound; type: ADME, organism-based; details: in vivo, 1 h; procedure, shortened: as §4
Rattus norvegicus [16] = experiment: Ratio of distribution of radioactivity in rat brain prefrontal cortex and cerebellum 5 min after intravenous administration of iodine labeled compound; type: ADME, organism-based; details: in vivo; procedure, shortened: as §2
Rattus norvegicus [17] = experiment: Distribution of radioactivity in rat brain region cerebellum 60 min after intravenous administration of iodine labeled compound in presence of reboxetine blocker in study 2; type: ADME, organism-based; details: in vivo, 1 h; procedure, shortened: as §1
Rattus norvegicus [18] = experiment: Distribution of radioactivity in rat brain pons 60 min after intravenous administration of iodine labeled compound; type: ADME, organism-based; details: in vivo, 1 h; procedure, shortened: as §3
Rattus norvegicus [19] = experiment: Distribution of radioactivity in rat lung 30 min after intravenous administration of iodine labeled compound; type: ADME, organism-based; details: in vivo, 0.5 h; procedure, shortened: as §4
Rattus norvegicus [20] = experiment: Ratio of distribution of radioactivity in rat brain hypothalamus and cerebellum 5 min after intravenous administration of iodine labeled compound; type: ADME, organism-based; details: in vivo; procedure, shortened: as §2
Rattus norvegicus [21] = experiment: Distribution of radioactivity in rat blood 5 min after intravenous administration of iodine labeled compound; type: ADME, organism-based; details: in vivo
Procedure, shortened: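 Male Sprague–Dawley rats (225–300 g) under ketamine received 10 µCi radioligand in 0.2 mL 10% EtOH/0.9% NaCl via tail vein, then a saline flush. Killed by cardiac excision at set times. Organs were excised, weighed and gamma-counted. % dose/g was taken against diluted injectate. Mean ± SE and range, n=4 (5 min) or 5 (30–120 min).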

Rattus norvegicus [22] = experiment: Distribution of radioactivity in rat brain prefrontal cortex 60 min after intravenous administration of iodine labeled compound; type: ADME, organism-based; details: in vivo, 1 h; procedure, shortened: as §3
Rattus norvegicus [23] = experiment: Distribution of radioactivity in rat muscle tissue 30 min after intravenous administration of iodine labeled compound; type: ADME, organism-based; details: in vivo, 0.5 h; procedure, shortened: as §4
Rattus norvegicus [24] = experiment: Distribution of radioactivity in rat thyroid 120 min after intravenous administration of iodine labeled compound; type: ADME, organism-based, Thyroid gland; details: in vivo, 2 h; procedure, shortened: as §4
Rattus norvegicus [25] = experiment: Distribution of radioactivity in rat brain 60 min after intravenous administration of iodine labeled compound; type: ADME, organism-based; details: in vivo, 1 h
Rattus norvegicus [26] = experiment: Ratio of distribution of radioactivity in rat brain region prefrontal cortex and cerebellum 60 min after intravenous administration of iodine labeled compound in absence of blocker in study 1; type: ADME, organism-based; details: in vivo, 1 h
Rattus norvegicus [27] = experiment: Ratio of distribution of radioactivity in rat brain prefrontal cortex and cerebellum 60 min after intravenous administration of iodine labeled compound; type: ADME, organism-based; details: in vivo, 1 h; procedure, shortened: as §2
Rattus norvegicus [28] = experiment: Distribution of radioactivity in rat brain region frontal cortex 60 min after intravenous administration of iodine labeled compound in presence of fluvoxamine blocker in study 1; type: ADME, organism-based; details: in vivo, 1 h; procedure, shortened: as §1
Rattus norvegicus [29] = experiment: Distribution of radioactivity in rat brain region hypothalamus 60 min after intravenous administration of iodine labeled compound in presence of fluvoxamine blocker in study 1; type: ADME, organism-based; details: in vivo, 1 h; procedure, shortened: as §1
Rattus norvegicus [30] = experiment: Distribution of radioactivity in rat brain region hypothalamus 60 min after intravenous administration of iodine labeled compound in presence of RTI-113 blocker in study 1; type: ADME, organism-based; details: in vivo, 1 h; procedure, shortened: as §1
Rattus norvegicus [31] = experiment: Distribution of radioactivity in rat testis 60 min after intravenous administration of iodine labeled compound; type: ADME, organism-based; details: in vivo, 1 h; procedure, shortened: as §4
Rattus norvegicus [32] = experiment: Distribution of radioactivity in rat spleen 120 min after intravenous administration of iodine labeled compound; type: ADME, organism-based; details: in vivo, 2 h; procedure, shortened: as §4
Rattus norvegicus [33] = experiment: Distribution of radioactivity in rat spleen 30 min after intravenous administration of iodine labeled compound; type: ADME, organism-based; details: in vivo, 0.5 h; procedure, shortened: as §4
Rattus norvegicus [34] = experiment: Distribution of radioactivity in rat brain region prefrontal cortex 60 min after intravenous administration of iodine labeled compound in presence of RTI-113 blocker in study 1; type: ADME, organism-based; details: in vivo, 1 h; procedure, shortened: as §1
Rattus norvegicus [35] = experiment: Distribution of radioactivity in rat brain cerebellum 30 min after intravenous administration of iodine labeled compound; type: ADME, organism-based; details: in vivo, 0.5 h; procedure, shortened: as §3

SMILES: COC(=O)[C@@H]1C2CCC(C[C@@H]1c1ccc(/C=C\I)cc1)N2 (stereo not given in full)
- Ki [1]: 0.05 nM
- Distribution (dose/g) (Rattus norvegicus [2]): 3.89%
- Distribution (dose/g) (Rattus norvegicus [3]): 0.74%
- Distribution (dose/g) (Rattus norvegicus [4]): 2.38%
- Distribution (dose/g) (Rattus norvegicus [5]): 3.2%
- Distribution (dose/g) (Rattus norvegicus [6]): 0.64%
- Distribution (dose/g) (Rattus norvegicus [7]): 0.72%
- Distribution (dose/g) (Rattus norvegicus [8]): 0.53%
- Distribution (dose/g) (Rattus norvegicus [9]): 4%
- Distribution (dose/g) (Rattus norvegicus [10]): 3.04%
- Distribution (dose/g) (Rattus norvegicus [11]): 0.23%
- Distribution (dose/g) (Rattus norvegicus [12]): 0.75%
- Distribution (dose/g) (Rattus norvegicus [13]): 0.29%
- Distribution (dose/g) (Rattus norvegicus [14]): 0.49%
- Distribution (dose/g) (Rattus norvegicus [15]): 0.22%
- Distribution (dose/g) (Rattus norvegicus [16]): 1.45%
- Distribution (dose/g) (Rattus norvegicus [17]): 0.23%
- Distribution (dose/g) (Rattus norvegicus [18]): 0.59%
- Distribution (dose/g) (Rattus norvegicus [19]): 1.59%
- Distribution (dose/g) (Rattus norvegicus [20]): 1.09%
- Distribution (dose/g) (Rattus norvegicus [21]): 0.44%
- Distribution (dose/g) (Rattus norvegicus [22]): 0.82%
- Distribution (dose/g) (Rattus norvegicus [23]): 0.23%
- Distribution (dose/g) (Rattus norvegicus [24]): 1.87%
- Distribution (dose/g) (Rattus norvegicus [25]): 0.62%
- Distribution (dose/g) (Rattus norvegicus [26]): 3.88%
- Distribution (dose/g) (Rattus norvegicus [27]): 3.28%
- Distribution (dose/g) (Rattus norvegicus [28]): 0.27%
- Distribution (dose/g) (Rattus norvegicus [29]): 0.31%
- Distribution (dose/g) (Rattus norvegicus [30]): 0.8%
- Distribution (dose/g) (Rattus norvegicus [31]): 0.32%
- Distribution (dose/g) (Rattus norvegicus [32]): 0.43%
- Distribution (dose/g) (Rattus norvegicus [33]): 0.81%
- Distribution (dose/g) (Rattus norvegicus [34]): 0.78%
- Distribution (dose/g) (Rattus norvegicus [35]): 0.32%
